This is an account of results in paper PMC3830715 (Biochemistry, 2013).

Residue numbers refer to the chain shown, from its start.

Series [1] has as its target T1, WT PDK1 PH domain (Homo sapiens, UniProt O15530).
T1 sequence (O15530 459-550 limits assumed): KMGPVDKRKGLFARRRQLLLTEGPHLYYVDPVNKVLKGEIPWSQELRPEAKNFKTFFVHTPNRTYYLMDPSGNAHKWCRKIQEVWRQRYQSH
It counts as binding. The procedure, abridged: (§1)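 PH domain (1 μM, from Sf9 cells) was rapidly mixed by stopped flow with plasma membrane-like SUVs (600 μM total lipid, 6 μM accessible PIP₃). Final concentrations were 0.5 μM protein and 3 μM PIP₃, at 25 °C in HEPES pH 7.4 buffer with 10 mM DTT. Trp-to-dansyl-PE FRET was monitored, and a single-exponential fit gave k_on(app). k_off was estimated from the measured K_D and k_on.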

For series [2], the target named is T1, WT PDK1 PH domain. It counts as binding. This is another data set of the same source.
Series [3] has as its system WT and T513E PDK1 PH domains. It is filed as binding, human. As to conditions: PC/PS/PIP3 74/24/2 supported bilayer (dioleoyl PIP3), SE n = 3.
Series [4] addresses T2, T513E PDK1 PH domain (Homo sapiens, UniProt O15530, T513E).
T2 sequence (O15530 459-550 T513E limits assumed): T1 sequence (O15530 459-550 limits assumed) with T55E
It counts as binding. A digest of the protocol: as §1

In series [5] the target is T2, T513E PDK1 PH domain. It counts as binding. As to conditions: read-out: KD(IP6); free T513E PH domain in solution, 25 °C, physiological buffer. A digest of the protocol: (§2)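 Free PH domain, purified from Sf9 cells, was titrated with IP₆ in solution at 25 °C. The buffer was HEPES pH 7.4 with 140 mM KCl, 15 mM NaCl, 0.5 mM MgCl₂ and 10 mM DTT. Intrinsic Trp fluorescence was read at ex 284 nm / em 335 nm, slits 1/8 nm. K_DI came from a nonlinear least squares fit assuming homogeneous binding sites.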

For series [6], the target named is T1, WT PDK1 PH domain. It counts as binding. Particulars: read-out: KD(IP6); free WT PH domain in solution, 25 °C, physiological buffer. The procedure, abridged: as §2
Series [7] concerns the molecule itself. Description: single molecule TIRFM brightness analysis.

For the molecule `CCCCCCCCCCCCCCCC(=O)OC[C@H](COP(=O)(O)OC1[C@H](O)[C@H](OP(=O)(O)O)C(OP(=O)(O)O)[C@H](OP(=O)(O)O)[C@H]1O)OC(=O)CCCCCCCCCCCCCCC` (some centres unmarked) [PIP3, 1,2-dipalmitoylphosphatidylinositol 3,4,5-trisphosphate], the “kon (app)” value on WT PDK1 PH domain [1] (WT PH domain 0.5 μM, 3 μM accessible PIP3, 25 °C) was found to be 1.6e+06 ± 100000 M⁻¹ s⁻¹; at T513E PDK1 PH domain [4] (T513E PH domain 0.5 μM, 3 μM accessible PIP3, 25 °C), 2.5e+06 ± 100000 M⁻¹ s⁻¹. Also, the “koff (calc)” value is listed as 0.3 ± 0.2 ms ^−1 on WT PDK1 PH domain [1] (WT PH domain, estimated from measured KD and kon); 18 ± 5 ms ^−1 on T513E PDK1 PH domain [4] (T513E PH domain, estimated from measured KD and kon). For the same molecule, on WT PDK1 PH domain [2] (plasma membrane-like bilayers), the “greater PIP3 membrane affinity of dimeric WT relative to monomeric T513E” value worked out at 35 fold. Also, the “higher concentration of T513E PH domain needed relative to WT for same density of membrane-associated single particles (lower affinity for target PIP3 bilayer)” value in series [3] is on record as 9.7 ± 1.9 fold.
For `O=P(O)(O)OC1[C@H](O)[C@H](OP(=O)(O)O)C(OP(=O)(O)O)[C@H](OP(=O)(O)O)[C@H]1O` (some centres unmarked) [IP4, inositol 1,3,4,5-tetrakis(phosphate)], the “higher affinity for IP4 than for IP6” value on WT PDK1 PH domain [2] (WT PH domain) is recorded as 80 fold.
As for `O=P(O)(O)OC1C(OP(=O)(O)O)C(OP(=O)(O)O)C(OP(=O)(O)O)C(OP(=O)(O)O)C1OP(=O)(O)O` (centres unmarked) [IP6, Inositol 1,2,3,4,5,6-hexakisphosphate], the membrane-bound protein displaced result on WT PDK1 PH domain [2] (1 mM IP6, WT PH domain on PIP3 target membranes) is given as “less than 5%”. For the same molecule, the values for the equilibrium dissociation constant (Kd) on T513E PDK1 PH domain [5] and at WT PDK1 PH domain [6] were 30 ± 11 µM and 9 ± 3 µM, respectively.

B1: human WT PDK1 PH domain, AF555-labeled (domain or fragment, UniProt O15530 409-556, looked up)
chain: GSNIEQYIHDLDSNSFELDLQFSEDEKRLLLEKQAGGNPWHQFVENNLILKMGPVDKRKGLFARRRQLLLTEGPHLYYVDPVNKVLKGEIPWSQELRPEAKNFKTFFVHTPNRTYYLMDPSGNAHKWCRKIQEVWRQRYQSHPDAAVQ
modifications: Alexa Fluor 555 on the N-terminal Sfp labeling tag (enzymatic labeling, up to ~50% labeling efficiency)
For the molecule B1, the “stoichiometry N” value in series [7] is 2.
